The text below walks through data of ChEMBL document CHEMBL3745596, “Chlorophenoxy aminoalkyl derivatives as histamine H(3)R ligands and antiseizure agents” (Bioorg Med Chem, 2016).

Structures are written as SMILES. Calls of active or inactive are those of the source.

Data set [1] deals with Rattus norvegicus. Description: Anticonvulsant activity in ip dosed Sprague-Dawley rat assessed as protection against maximal electroshock-induced seizure after 1 hr. It is filed as functional.
Data set [2] concerns Rattus norvegicus. Put plainly: Anticonvulsant activity in Sprague-Dawley rat assessed as protection against pilocarpine-induced convulsive status epilepticus at 50 mg/kg, ip. In kind it is functional, organism-based. In short, it runs like this:
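Male Sprague Dawley rats (150–180 g) dosed ip, pilocarpine 50 mg/kg ip given; compound dosed immediately at first behavioral Stage 3 seizure or 30 min later. Number protected from Racine Stage 3 or greater seizures recorded.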

Data set [3] has as its system Mus musculus. Description: Analgesic activity in mouse assessed as inhibition of formalin-induced paw licking behavior at 16 mg/kg, ip after 0.25 hrs. In kind it is functional, organism-based. In short, it runs like this: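 Male albino mice, ip in 0.5% methylcellulose; 0.5% formalin injected sub-dermally into right hindpaw plantar surface 0.25 h after dosing. Paw licking observed for the first 2 min of each 5-min epoch up to 40 min after dosing; cumulative licking duration compared with vehicle-pretreated group, acute and inflammatory phases.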

The test system of data set [4] is Mus musculus. Put plainly: Anticonvulsant activity in CF1 albino mouse assessed as protection against subcutaneous pentetrazole-induced seizure at 30 mg/kg, ip after 0.5 hrs. In kind it is functional, organism-based. In short, it runs like this:
(§1)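 Male CF-1 mice, ip in 0.5% methylcellulose; pentetrazole at CD97 (85 mg/kg) injected subcutaneously in a loose fold of neck skin. Observed 30 min; absence of even a threshold seizure (single clonic spasm lasting at least 5 s) counted as protection. Scored protected/tested, or ED50.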

For data set [5], the system named is Mus musculus. Put plainly: Anticonvulsant activity in CF1 albino mouse assessed as protection against subcutaneous pentetrazole-induced seizure at 100 mg/kg, ip after 0.5 hrs. It is filed as functional, organism-based. In short, it runs like this:
as §1

Data set [6] has as its system Mus musculus. Description: Neurotoxicity in CF1 albino mouse assessed as unable to grasp rotarod and death at 300 mg/kg, ip after 0.5 hrs by rotarod test. In kind it is toxicity, organism-based. The settings on record: in vivo. In short, it runs like this: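 Male albino CF-1 mice dosed ip with compound suspended in 0.5% methylcellulose, then placed on a 1-inch knurled plastic rod turning at 6 rpm. A fall three times within 1 min counted as neurotoxicity. Observations were made at 0.5 h and 4 h after dosing. Result given as animals showing toxicity per animals tested, with the kind of toxicity recorded.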
For orientation: The rotarod test checks motor coordination on a turning rod.

The test system of data set [7] is Rattus norvegicus. Description: Anticonvulsant activity in Sprague-Dawley rat assessed as protection against maximal electroshock-induced seizure at 30 mg/kg, ip after 1 hr. In kind it is functional, organism-based. Background: In the maximal electroshock model the usual endpoint is tonic extension of the hind limbs.
The test system of data set [8] is Rattus norvegicus. Description: Neurotoxicity in Sprague-Dawley rat at 30 mg/kg, ip after 0.25 hrs by rotarod test. The conditions noted are these: in vivo. In kind it is toxicity, organism-based. In short, it runs like this: (§2)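 Male Sprague–Dawley rats given compound ip as a suspension in 0.5% methylcellulose, groups of four. Rotarod: 1 inch knurled rod at 6 rpm; three falls within 1 min counts as neurotoxic. Scored as number toxic/number tested at pretreatment times between 0.25 and 4 h, or at the stated time.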

Data set [9] has as its system Rattus norvegicus. Put plainly: Neurotoxicity in Sprague-Dawley rat at 30 mg/kg, ip after 0.5 hrs by rotarod test. The conditions noted are these: in vivo. In kind it is toxicity, organism-based. In short, it runs like this:
as §2

The test system of data set [10] is Rattus norvegicus. Put plainly: Anticonvulsant activity in Sprague-Dawley rat assessed as protection against maximal electroshock-induced seizure at 30 mg/kg, po. In kind it is functional.
Data set [11] has as its system Mus musculus. Put plainly: Anticonvulsant activity in CF1 albino mouse assessed as protection against 6 Hz-psychomotor-induced seizure at 30 mg/kg, ip after 0.25 to 4 hrs. It is filed as functional, organism-based. In short, it runs like this: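 Male CF-1 mice, ip suspension in 0.5% methylcellulose. Corneal stimulation 0.2 ms monopolar rectangular pulses at 6 Hz, 32 mA for 3 s via constant-current device; mice without minimal clonic phase seizure counted protected. Groups of four; read at 0.25, 0.5, 1, 2, 4 h; result as protected/tested.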

Data set [12] has as its system Mus musculus. Description: Neurotoxicity in CF1 albino mouse at 30 mg/kg, ip after 0.25 to 4 hrs by rotarod test. In kind it is toxicity, organism-based. The settings on record: in vivo. In short, it runs like this:
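Rotarod neurotoxicity in male albino CF-1 mice dosed ip with compound suspended in 0.5% methylcellulose. Animal placed on a 1 inch diameter knurled plastic rod rotating at 6 rpm. Neurotoxicity scored when the animal falls off three times within 1 min. Readout is number of animals toxic/number tested at the stated time after dosing. TD50 with 95% confidence interval from the quantitative study.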

A word on the ED50: it is the midpoint of the dose-response relation. As for `CC1CCCN(CCCCCCCOc2ccc(Cl)cc2)C1.O=C(O)C(=O)O` (configuration not stated), the ED50 in the data set with Rattus norvegicus [1] is 13.2 mg/kg. Besides, the outcome in the data set on Rattus norvegicus [2], in the data set with Mus musculus [3], in the data set with Mus musculus [4], in the data set on Mus musculus [5] and with Mus musculus [11] was inactive. In addition, the Activity result was “Toxic” in the data set with Mus musculus [6]; “Non-toxic” in the data set on Rattus norvegicus [8]; “Non-toxic” in the data set with Rattus norvegicus [9]; 25% in the data set with Rattus norvegicus [10]; “Non-toxic” with Mus musculus [12]. Further, the outcome with Rattus norvegicus [7] was Active.
